The term GI50 denotes the concentration giving 50% growth inhibition. As a reminder, the TGI is the concentration giving total growth inhibition. Low values mean greater sensitivity of the cells, high ones lower sensitivity of the cells.

The subject of experiment [1] is Mus musculus. Put plainly: The compound was evaluated for the mean body weight change (BWC) in mice infected with cisplatin sensitive L1210 Leukemia (dose 10 mg/kg, ip),day 5. In kind it is functional, organism-based. Details: dose 10 mg/kg. In outline: (§1)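 CD2F1 mice implanted ip on day 0 with 10^5 L1210/0 (parent) leukemia cells, in groups of 6 or 10 (20 or 30 controls). Complexes given ip in saline plus Tween 80 on days 1, 5 and 9. BWC is the group mean weight change, day 5 minus day 1. MST is median survival and %ILS is calculated from MST, both from dying mice only, excluding day 30 survivors.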

Experiment [2] relates to Mus musculus. The experiment is described as follows: The compound was evaluated for the median survival time (MST) in mice infected with cisplatin sensitive L1210 Leukemia (dose 10 mg/kg, ip), day 1. It counts as functional, organism-based. Also on record: dose 10 mg/kg. In outline: as §1
Experiment [3] deals with Mus musculus. Put plainly: The compound was evaluated for the mean body weight change (BWC) in mice infected with cisplatin sensitive L1210 Leukemia (dose 10 mg/kg, ip),day 1. In kind it is functional, organism-based. Also on record: dose 10 mg/kg. In outline: as §1
The subject of experiment [4] is Mus musculus. The experiment is described as follows: The compound was evaluated for the mean body weight change (BWC) in mice infected with cisplatin sensitive L1210 Leukemia (dose 20 mg/kg, ip),day 5. It counts as functional, organism-based. Also on record: dose 20 mg/kg. In outline:
as §1

In experiment [5] the test system is Mus musculus. Put plainly: The compound was evaluated for the mean body weight change (BWC) in mice infected with cisplatin sensitive L1210 Leukemia (dose 40 mg/kg, ip),day 1. In kind it is functional, organism-based. Also on record: dose 40 mg/kg. In outline: as §1
Experiment [6] has as its system Mus musculus. The experiment is described as follows: The compound was evaluated for the mean body weight change (BWC) in mice infected with cisplatin sensitive L1210 Leukemia (dose 80 mg/kg, ip),day 1. In kind it is functional, organism-based. Details: dose 80 mg/kg. In outline:
as §1

Experiment [7] concerns Mus musculus. Put plainly: The compound was evaluated for the median survival time (MST) in mice infected with cisplatin sensitive L1210 Leukemia (dose 80 mg/kg, ip), day 5. It counts as functional, organism-based. Details: dose 80 mg/kg. In outline:
as §1

Experiment [8] deals with Mus musculus. Put plainly: The compound was evaluated for the median survival time (MST) in mice infected with cisplatin sensitive L1210 Leukemia (dose 40 mg/kg, ip), day 5. It counts as functional, organism-based. Details: dose 40 mg/kg. In outline: as §1
The test system of experiment [9] is Tumor Cell line. Put plainly: Evaluated in vitro for the log10 molecular concentration that caused 50 % inhibition of tumor growth of 60 human tumor cell lines. In kind it is functional, cell-based. In outline:
(§2)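 Cells preincubated 24 h, then exposed to the agent at five 10-fold dilutions (0.01–100 μM for the platinum complexes) for 48 h. Cells fixed in situ and stained; solubilized stain read spectrophotometrically. Panel of leukemia, non-small-cell lung, ovarian and renal lines. Log GI50 or TGI taken per cell line in one experiment, then averaged across lines.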

The test system of experiment [10] is Mus musculus. The experiment is described as follows: The compound was evaluated for the median survival time (MST) in mice infected with cisplatin sensitive L1210 Leukemia (dose 10 mg/kg, ip), day 5. It counts as functional, organism-based. Details: dose 10 mg/kg. In outline:
as §1

Experiment [11] relates to Tumor Cell line. The experiment is described as follows: Evaluated in vitro for the log10 molecular concentration that caused […] tumor growth of 60 human tumor cell lines. In kind it is functional, cell-based. In outline: as §2
In experiment [12] the test system is Mus musculus. Put plainly: The compound was evaluated for the median survival time (MST) in mice infected with cisplatin sensitive L1210 Leukemia (dose 40 mg/kg, ip), day 1. In kind it is functional, organism-based. Details: dose 40 mg/kg. In outline: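 On day 0, 10⁵ parent or cisplatin-resistant L1210 cells were implanted ip into CD2F1 mice, 6 or 10 per dose group (20 or 30 controls). Dosing was ip on days 1, 5 and 9 in saline plus Tween 80. Median survival time was taken from dying mice only, excluding day-30 survivors. Both sublines were tested concurrently.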

The test system of experiment [13] is Mus musculus. Put plainly: The compound was evaluated for the mean body weight change (BWC) in mice infected with cisplatin sensitive L1210 Leukemia (dose 80 mg/kg, ip),day 5. It counts as functional, organism-based. Details: dose 80 mg/kg. In outline:
as §1

In experiment [14] the test system is Mus musculus. Put plainly: The compound was evaluated for the mean body weight change (BWC) in mice infected with cisplatin sensitive L1210 Leukemia (dose 40 mg/kg, ip),day 5. It counts as functional, organism-based. Also on record: dose 40 mg/kg. In outline: as §1
The subject of experiment [15] is Mus musculus. Put plainly: The compound was evaluated for the median survival time (MST) in mice infected with cisplatin sensitive L1210 Leukemia (dose 80 mg/kg, ip), day 1. In kind it is functional, organism-based. Details: dose 80 mg/kg. In outline: as §1
Experiment [16] has as its system Mus musculus. Put plainly: The compound was evaluated for the median survival time (MST) in mice infected with cisplatin sensitive L1210 Leukemia (dose 20 mg/kg, ip), day 5. In kind it is functional, organism-based. Also on record: dose 20 mg/kg. In outline:
as §1

Regarding “[Bis(aminomethyl)dimethylsilane]tetrachloroplatinum(IV)”, the BWC in the experiment with Mus musculus [1] was 0.1 g; in the experiment with Mus musculus [3], 0 g; in the experiment on Mus musculus [4], -0.6 g; in the experiment on Mus musculus [5] it was -2.4 g; in the experiment on Mus musculus [6], -5 g; in the experiment with Mus musculus [13], -3.4 g. Moreover, the BWC in the experiment on Mus musculus [14] is -1.3 g. Also, the MST with Mus musculus [2] was determined as 18.5 days; in the experiment on Mus musculus [7] it was 10 days; with Mus musculus [8], 21 days; with Mus musculus [10], 15 days; in the experiment on Mus musculus [12] it was 27 days; with Mus musculus [15], 8.3 days. For the same substance, the MST in the experiment on Mus musculus [16] was determined as 19 days. Besides, the GI50 with Tumor Cell line [9] was found to be 4.79 µM. In the experiment on Tumor Cell line [11], this substance had a TGI of 41.7 µM.

(Values after ChEMBL document CHEMBL1128557, “Synthesis, antitumor activity, and chemical properties of silaplatin and related platinum (II) and platinum (IV) complexes derived from beta-silyl amines” (J Med Chem, 1995).)
